KCNK9 inh: inhibitors of human KCNK9 two-pore domain potassium channel. 310,000 compounds, 1.2% hits. HEK293 KCNK9, FluxOR thallium flux fluorescence; active compounds read low. B-score at 10 µM;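 active = ratio B-score over 3 SD below the library mean, with starting fluorescence within 5 SD of its mean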;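 note: negative B-score means less thallium flux so channel inhibition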
KCNK3 block: human KCNK3 channel inhibition, primary screen | O14649 | CHO-KCNK3 thallium flux, FluxOR fluorescence; active compounds read low | 340,000 compounds, 0.84% hits | B-score at 10 µM;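 active = B-score under library mean minus 4 SD, starting fluorescence ratio at most library mean plus 5 SD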;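 note: more negative B-score means stronger inhibition of thallium flux through KCNK3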
KCNQ1 pot: human KCNQ1 channel potentiation or activation. B-score at 10 µM. 310,000 compounds, 0.35% hits. P51787. AID 2648. CHO-K1 KCNQ1, thallium flux FluxOR fluorescence; active compounds read high;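 active = fluorescence ratio B-score, a plate-corrected score, at least three library SD, with initial intensity B-score within 5 SD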
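Doses: Single concentration per compound, DMSO matched to controls | Test system: KCNQ1-transfected CHO-K1 cells | Timing: 90 min dye loading and 20 min compound exposure, both at room temperature | Measured by: Kinetic FluxOR thallium fluorescence, 10-s 1-Hz baseline, 110-s post-stimulus read | Medium: Assay buffer with matched DMSO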
Kir21 inh: blocks the mouse Kir2.1 inward-rectifier potassium channel; HEK293-Kir2.1, FluxOR thallium flux fluorescence; active compounds read low; 310,000 compounds, 0.85% hits; P35561; B-score at 10 µM;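 active = fluorescence ratio B-score at or below minus 3 SD of library scores, with starting-brightness B-score within 2 SD, cut at about -4.2 in these data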;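 note: channel flux triggered by added potassium and thallium sulfate stimulus; B-score of peak minus minimum fluorescence over baseline after thallium stimulus; more negative B-score means stronger Kir2.1 block with less thallium influx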
Target sequence (P35561 whole entry, looked up): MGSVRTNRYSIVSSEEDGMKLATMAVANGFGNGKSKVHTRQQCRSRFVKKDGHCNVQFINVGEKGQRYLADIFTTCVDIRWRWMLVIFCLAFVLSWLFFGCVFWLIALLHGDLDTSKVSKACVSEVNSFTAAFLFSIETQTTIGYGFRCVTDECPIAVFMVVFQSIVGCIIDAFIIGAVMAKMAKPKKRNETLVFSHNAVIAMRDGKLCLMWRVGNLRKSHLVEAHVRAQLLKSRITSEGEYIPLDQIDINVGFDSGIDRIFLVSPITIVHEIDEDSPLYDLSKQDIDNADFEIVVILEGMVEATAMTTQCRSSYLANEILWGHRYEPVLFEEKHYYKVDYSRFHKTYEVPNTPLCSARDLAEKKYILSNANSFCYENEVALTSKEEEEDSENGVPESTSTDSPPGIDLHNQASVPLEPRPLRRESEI
KCNQ1 block: blocks the human KCNQ1 potassium channel; B-score at 10 µM; CHO-K1 KCNQ1, FluxOR thallium flux fluorescence; active compounds read high; 310,000 compounds, 1.3% hits;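 active = compounds whose thallium flux B-score, printed positive for inhibition, exceeds three library SD while starting fluorescence stays within three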;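 note: channel opened by potassium depolarization with thallium stimulus after 20 min compound exposure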
hERG protect: shields human hERG channel from block by proarrhythmic agents. 310,000 compounds, 0.51% hits. CHO-hERG, FluxOR thallium flux, dofetilide IC70 present. activation (rescue from dofetilide block), less the hit threshold, % at 10 µM;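 active = activation above the mean of controls blocked by dofetilide plus 5 SD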;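 note: thallium influx through hERG after potassium depolarization seen as dye fluorescence rise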
* = called active by the depositor. Sampled rows, rich in hits. Any-hit rate of the full collection: about 3.7%.

For CC(=O)Oc1ccc2c(c1)O/C(=C\c1ccncc1)C2=O the results were KCNK9 inh inactive, KCNK3 block inactive, KCNQ1 pot inactive, Kir21 inh -8.9, KCNQ1 block 9* and hERG protect -27.
CCOC(O)[C@H]1N[C@@H](c2ccc(Cl)cc2)[C@@H]([N+](=O)[O-])[C@@H]1c1ccccc1 (some centres undefined) was read as KCNK9 inh -7.1*, KCNK3 block inactive, KCNQ1 pot inactive, Kir21 inh -1.5, KCNQ1 block inactive and hERG protect -4.
CC[n+]1c(/C=C2\C=C(C)CC(C)(C)C2)sc2ccccc21 was read as KCNK9 inh inactive, KCNK3 block inactive, KCNQ1 pot inactive, Kir21 inh -1.9, KCNQ1 block 7* and hERG protect -28.
`Cc1cc(C)nc(N/C(=N\S(=O)(=O)Cc2ccccc2)Nc2cccc(Cl)c2C)n1` gave KCNK9 inh inactive, KCNK3 block inactive, KCNQ1 pot inactive, Kir21 inh 0.01, KCNQ1 block inactive and hERG protect -17.
`Cc1ccc2c(CSc3nnnn3C)cc(=O)oc2c1` gave KCNK9 inh inactive, KCNK3 block inactive, KCNQ1 pot inactive, Kir21 inh -0.69, KCNQ1 block inactive and hERG protect -12.
For Clc1ccc(N=c2ssnc2Cl)nc1 the results were KCNK9 inh inactive, KCNK3 block inactive, KCNQ1 pot inactive, Kir21 inh 0, KCNQ1 block inactive and hERG protect -15.
CSc1ncccc1C(=O)NCc1nnc2ccccn12 was read as KCNK3 block inactive.
COc1cccc(C(=O)CC(=O)C(=O)Nc2ccc(C)cc2Cl)c1 was read as KCNK9 inh inactive, KCNK3 block inactive, KCNQ1 pot inactive, Kir21 inh -0.01, KCNQ1 block inactive and hERG protect 31*.
CCN(CC1COc2ccccc2O1)C(=O)c1ccc(Cl)c(S(=O)(=O)N2CC(C)OC(C)C2)c1 (centres undefined) was read as KCNK9 inh inactive, KCNK3 block inactive, KCNQ1 pot inactive, Kir21 inh 0.66, KCNQ1 block inactive and hERG protect -15.
For COc1cc(NC(=O)c2ccccc2F)c(OC)cc1NC(=O)CN1CCOCC1 the results were KCNK9 inh inactive, KCNK3 block inactive, KCNQ1 pot inactive, Kir21 inh -1.3, KCNQ1 block inactive and hERG protect 4.7*.
Screening Cc1ccccc1Cc1c(C)nc2c(C(=O)NCc3ccc4c(c3)OCO4)cnn2c1C returned KCNK9 inh inactive, KCNK3 block inactive, KCNQ1 pot inactive, Kir21 inh 0.37, KCNQ1 block inactive and hERG protect -5.
`CN1CCC(Oc2ccc(Sc3ccccc3)cc2)CC1` gave KCNK9 inh inactive, KCNK3 block inactive, KCNQ1 pot inactive, Kir21 inh -7.5*, KCNQ1 block inactive and hERG protect -13.
CC1=C(C(=O)Nc2ccccc2)C(c2ccco2)C(C#N)=C(SCC(=O)Nc2cccc(C)c2C)N1 (centres undefined) was read as KCNK9 inh inactive, KCNK3 block inactive, KCNQ1 pot inactive, Kir21 inh 0.17, KCNQ1 block inactive and hERG protect -7.
`N#Cc1ccc(/C=N/NC(=O)c2cc(-c3cccs3)nc3ccccc23)cc1` gave KCNK9 inh inactive, KCNK3 block inactive, KCNQ1 pot inactive, Kir21 inh 0.1, KCNQ1 block 6* and hERG protect -15.
`COC(=O)C1CCN(C(=O)COC(=O)C2CCN(S(=O)(=O)c3ccc(C)c(C)c3)CC2)CC1` gave KCNK9 inh inactive, KCNK3 block inactive, KCNQ1 pot inactive, Kir21 inh -0.74, KCNQ1 block inactive and hERG protect -14.
`CCOC(=O)CNC(=O)C1CCCN(c2ncccn2)C1` (centres undefined) gave KCNK9 inh inactive, KCNK3 block inactive, KCNQ1 pot inactive, Kir21 inh 0.29, KCNQ1 block inactive and hERG protect -15.
For N=c1c2c(-c3ccccc3)c(-c3ccccc3)n(Cc3ccccc3)c2ncn1CCO the results were KCNK9 inh inactive, KCNK3 block inactive, KCNQ1 pot inactive, Kir21 inh -8.6*, KCNQ1 block inactive and hERG protect -32.
Screening CCCc1nnc(NC(=O)CN2CCOCC2)s1 returned KCNK9 inh inactive, KCNK3 block inactive, KCNQ1 pot inactive, Kir21 inh -0.55, KCNQ1 block inactive and hERG protect 12*.
Screening Cn1cnc([N+](=O)[O-])c1Oc1ccc2ccccc2c1 returned KCNK9 inh inactive, KCNK3 block inactive, KCNQ1 pot inactive, Kir21 inh -0.03, KCNQ1 block inactive and hERG protect -2.
`O=C(N/N=C/c1c[nH]c2ccccc12)c1sc2ccccc2c1Cl` gave KCNK9 inh inactive, KCNK3 block inactive, KCNQ1 pot inactive, Kir21 inh -0.03, KCNQ1 block inactive and hERG protect -9.
For CCOC(=O)C(C)On1c(-c2ccc(Cl)cc2)nc2ccc([N+](=O)[O-])cc21 (centres undefined) the results were KCNK9 inh inactive, KCNK3 block inactive, KCNQ1 pot inactive, Kir21 inh 0.57, KCNQ1 block 9* and hERG protect -2.
CCOC(=O)N1CCC(NC(=O)c2cc3c(=O)[nH]c4ccccc4c3n2C)CC1 was read as KCNK9 inh inactive, KCNK3 block inactive, KCNQ1 pot inactive, Kir21 inh 1.1, KCNQ1 block inactive and hERG protect -17.
For O=C(COc1ccc(Cl)cc1)NCCSCc1cccc(Cl)c1 the results were KCNK9 inh inactive, KCNK3 block inactive, KCNQ1 pot inactive, Kir21 inh -1.6, KCNQ1 block 6* and hERG protect -1.
Cc1ccc(C(=O)C2(C)C3c4cc(Br)ccc4OC(=O)C32C(=O)c2ccco2)cc1 (centres undefined) was read as KCNK9 inh -7.7*, KCNK3 block inactive, KCNQ1 pot inactive, Kir21 inh -0.33, KCNQ1 block inactive and hERG protect -7.
`S=C(Nc1ccc(Br)cc1)NC1CCCCC1` gave KCNK9 inh inactive, KCNK3 block inactive, KCNQ1 pot inactive, Kir21 inh 0.03, KCNQ1 block inactive and hERG protect -9.
`COc1cc(N2CCCC2)c(OC)cc1/C=C(/C#N)c1ccc(Br)cc1` gave KCNK9 inh inactive, KCNK3 block inactive, KCNQ1 pot inactive, Kir21 inh -1.5, KCNQ1 block inactive and hERG protect -11.
For O=C(NC(=S)NCc1ccc(-c2nc3ccccc3s2)cc1)c1ccco1 the results were KCNK9 inh inactive, KCNK3 block inactive, KCNQ1 pot inactive, Kir21 inh 0.18, KCNQ1 block inactive and hERG protect 5.5*.
For O=C(CSc1nnc(-c2ccncc2)n1-c1ccccc1)NC1CC1 the results were KCNK9 inh inactive, KCNK3 block inactive, KCNQ1 pot inactive, Kir21 inh 0.11, KCNQ1 block inactive and hERG protect -5.
